From PubChem
Shown are actives, neighbours in structure and some others; about 1.2% of the full set was active somewhere.
S1P3 antag-1: antagonists of human S1P3 receptor; 0.27% of 170,000 active; AID 485; CHO S1P3 NFAT-BLA reporter, FRET fluorescence, antagonist mode; Q99500; inhibition, % at 4.98 µM;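 active means inhibition above the plate cutoff, the mean inhibition of test wells on that plate plus 3 SD, cut at about 28% in these data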;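 further: cells challenged with S1P at its EC80 of 0.8 µM; blue over green emission ratio from cleaved BLA substrate after 4 h stimulation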
Target sequence (Q99500 whole entry, looked up): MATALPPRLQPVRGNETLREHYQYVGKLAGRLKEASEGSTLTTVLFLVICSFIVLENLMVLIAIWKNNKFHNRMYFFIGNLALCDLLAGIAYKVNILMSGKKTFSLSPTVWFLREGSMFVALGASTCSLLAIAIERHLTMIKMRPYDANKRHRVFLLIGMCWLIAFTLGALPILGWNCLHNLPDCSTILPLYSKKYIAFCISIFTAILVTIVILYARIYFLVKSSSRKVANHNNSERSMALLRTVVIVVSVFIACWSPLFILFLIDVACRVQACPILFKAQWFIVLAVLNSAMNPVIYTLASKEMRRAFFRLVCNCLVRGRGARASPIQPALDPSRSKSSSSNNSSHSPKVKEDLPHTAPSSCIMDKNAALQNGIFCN
Biofilm kill mix: mixtures killing C. albicans biofilm; C. albicans biofilm persisters + clotrimazole, fluorescence viability; primary screen in compound mixtures of four per well; inhibition, % at 7.6 µM; 0.02% of 120,000 active; AID 1242;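 active means inhibition above 30.3% in the primary screen of four-compound pools, then above 30% when the compound was retested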;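 further: compounds exposed to preformed 24 h biofilms for 48 h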
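Incubation: 24 h biofilm formation, then 48 h compound exposure, 37 °C | Material: C. albicans biofilms | Buffer or medium: RPMI/MOPS medium, pH 7.0 | Measured by: 2-h Alamar Blue fluorescence, 535/590 nm excitation/emission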
Rad51 HR inh: blocks human Rad51 in homologous recombination. Q06609. hRad51 DNA strand exchange, fluorescence dequenching. inhibition, % at 10 µM. 0.085% of 200,000 active. AID 1385;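 active means inhibition above 40% at the single screening dose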
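Test system: preformed human Rad51 ssDNA filaments; also added: Donor/quencher-labelled 47-bp dsDNA substrate; doses: 10 µM final, single point; times: 37 °C 15-min filament assembly, 30-min compound preincubation, 15-min exchange; detection: FRET fluorescence dequenching, excitation 485 nm, emission 520 nm; read-out basis: Fluorescence-based percent inhibition, control- and blank-normalised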
S1P4 ag: human S1P4 receptor agonism. activation, % at 4.98 µM. O95977. 0.35% of 220,000 active. S1P4-expressing cell line, agonist reporter assay; in the data active means activation above about 11%
Target sequence (O95977 whole entry, looked up): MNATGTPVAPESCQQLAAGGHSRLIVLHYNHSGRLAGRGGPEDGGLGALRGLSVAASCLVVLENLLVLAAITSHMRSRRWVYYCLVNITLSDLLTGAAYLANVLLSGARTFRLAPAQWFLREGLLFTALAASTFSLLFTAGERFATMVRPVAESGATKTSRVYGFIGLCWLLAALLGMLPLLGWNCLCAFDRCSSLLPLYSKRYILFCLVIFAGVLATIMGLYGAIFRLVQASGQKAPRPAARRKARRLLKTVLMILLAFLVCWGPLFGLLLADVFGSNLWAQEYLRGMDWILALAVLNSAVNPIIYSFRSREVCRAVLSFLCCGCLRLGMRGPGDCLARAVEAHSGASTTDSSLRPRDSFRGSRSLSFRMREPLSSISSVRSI
HMGR II inh: blocks class II HMG-CoA reductase of Enterococcus faecalis; purified E. faecalis HMGR, NADPH absorbance 340 nm kinetic; inhibition, % at 10 µM; 0.41% of 190,000 active; AID 1066;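 active means inhibition above a set limit, the median over all tested compounds plus 3 SD, cut at about 9.5% in these data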;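 further: enzyme runs in reverse so mevalonate oxidation gives rising NADPH absorbance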
S1P4 antagonist: blocks the human S1P4 receptor; S1P4-expressing cells, antagonist mode, reporter read-out; O95977; 0.26% of 220,000 active; inhibition, % at 4.98 µM; in the data active means inhibition above about 29%
S1P3 antag-2: human S1P3 receptor antagonism, confirmation; shares compounds with S1P3 antag-1; CHO S1P3 NFAT-BLA reporter, FRET, antagonist mode; inhibition, % at 4.98 µM; 30% of 240 active;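 active means inhibition above the hit threshold that was computed for the earlier primary screen, cut at about 30% in these data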
A number is an active result.

What do the screens show for `C=CCn1c(O)c(C=Nc2ccc(CN3CCCCC3)cc2)c(=O)[nH]c1=S`?
S1P3 antag-1: 42; Biofilm kill mix: inactive; Rad51 HR inh: inactive; S1P4 ag: inactive; S1P4 antagonist: inactive; S1P3 antag-2: inactive

How did CN(C)S(=O)(=O)c1cccc(NC(=O)c2ccc(N3CCOCC3)c([N+](=O)[O-])c2)c1 do in these assays?
S1P3 antag-1: inactive; Biofilm kill mix: inactive; S1P4 ag: inactive; HMGR II inh: inactive; S1P4 antagonist: inactive

Results for CCCCNC(=O)COC(=O)c1c2c(nc3ccccc13)/C(=C/c1cccs1)CC2 ?
S1P3 antag-1: 37; Biofilm kill mix: inactive; Rad51 HR inh: inactive; S1P4 ag: inactive; HMGR II inh: inactive; S1P4 antagonist: inactive; S1P3 antag-2: inactive

What do the screens show for `Clc1cccc(CSc2nc3ccncc3[nH]2)c1`?
Rad51 HR inh: inactive; S1P4 ag: inactive; HMGR II inh: inactive; S1P4 antagonist: inactive

How did COc1ccc2cc3cc(C(=O)NCc4cccnc4)oc3nc2c1 do in these assays?
S1P3 antag-1: 30; Biofilm kill mix: inactive; Rad51 HR inh: inactive; S1P4 ag: inactive; HMGR II inh: inactive; S1P4 antagonist: inactive; S1P3 antag-2: inactive

Results for O=C(CSc1nnc(-c2ccncc2)n1CCc1ccccc1)NCc1ccccc1 ?
Biofilm kill mix: inactive; Rad51 HR inh: inactive; S1P4 ag: inactive; HMGR II inh: inactive; S1P4 antagonist: inactive

How did c1ccc2c(c1)OCC(CNc1ncnc3sccc13)O2 (stereo not drawn) do in these assays?
S1P3 antag-1: 43; Biofilm kill mix: inactive; Rad51 HR inh: inactive; S1P4 ag: inactive; HMGR II inh: inactive; S1P4 antagonist: inactive; S1P3 antag-2: inactive

What do the screens show for `CN(C)/C=C/C(=C\C(=O)C(F)(F)F)Nc1ccc(C(F)(F)F)cc1`?
S1P3 antag-1: 45; Biofilm kill mix: inactive; Rad51 HR inh: inactive; S1P4 ag: inactive; HMGR II inh: inactive; S1P4 antagonist: inactive; S1P3 antag-2: inactive

What do the screens show for `O=C(CSc1ccc(F)cc1)NC(=O)NCc1ccccc1`?
S1P3 antag-1: inactive; Biofilm kill mix: inactive; Rad51 HR inh: inactive; S1P4 ag: inactive; HMGR II inh: inactive; S1P4 antagonist: inactive

How did O=C(Cn1ncc2ccccc21)N1CCN(c2cccc(C(F)(F)F)c2)CC1 do in these assays?
S1P3 antag-1: inactive; Biofilm kill mix: inactive; Rad51 HR inh: inactive; S1P4 ag: inactive; HMGR II inh: 18.2; S1P4 antagonist: inactive

Results for CN(C)c1cccc(C(=O)OCC(=O)NCc2ccco2)c1 ?
S1P3 antag-1: inactive; Rad51 HR inh: inactive; S1P4 ag: inactive; HMGR II inh: inactive; S1P4 antagonist: inactive

What do the screens show for `C=CCNC(=S)NNC(=O)c1cc(C)nc2ccccc12`?
S1P3 antag-1: inactive; Biofilm kill mix: inactive; Rad51 HR inh: inactive; S1P4 ag: inactive; HMGR II inh: inactive; S1P4 antagonist: inactive

How did O=C(NCc1ccco1)C(=S)N1CCCCC1 do in these assays?
S1P3 antag-1: 28; Biofilm kill mix: inactive; Rad51 HR inh: inactive; S1P4 ag: inactive; HMGR II inh: inactive; S1P4 antagonist: inactive; S1P3 antag-2: inactive

What do the screens show for `Nc1nc(Nc2ccccc2Br)nc(C(F)(F)F)n1`?
S1P3 antag-1: inactive; Rad51 HR inh: inactive; S1P4 ag: inactive; HMGR II inh: inactive; S1P4 antagonist: inactive

How did COc1ccc(C(=O)NC2CCN(CC(=O)Nc3cccc(C)c3)CC2)cc1OC do in these assays?
Biofilm kill mix: inactive; Rad51 HR inh: inactive; S1P4 ag: inactive; HMGR II inh: 10.9; S1P4 antagonist: inactive

Results for Cc1cc(C)nc(SCC(=O)Nc2ccnc3ccccc23)n1 ?
S1P3 antag-1: 30; Biofilm kill mix: inactive; Rad51 HR inh: inactive; S1P4 ag: inactive; HMGR II inh: inactive; S1P4 antagonist: inactive; S1P3 antag-2: inactive

Results for CNc1nc2cc([N+](=O)[O-])c([N+](=O)[O-])cc2nc1NC ?
S1P3 antag-1: 54; Biofilm kill mix: inactive; Rad51 HR inh: inactive; S1P4 ag: inactive; HMGR II inh: inactive; S1P4 antagonist: inactive; S1P3 antag-2: 34

What do the screens show for `COc1ccccc1CNC(=O)C(CC(C)C)NS(=O)(=O)c1ccc2c(c1)oc(=O)n2C` (stereo not drawn)?
Rad51 HR inh: inactive; S1P4 ag: inactive; HMGR II inh: inactive; S1P4 antagonist: inactive

What do the screens show for `CCCCN(CC)C(=O)c1ccc(Cl)cc1`?
S1P3 antag-1: inactive; Biofilm kill mix: inactive; Rad51 HR inh: inactive; S1P4 ag: inactive; HMGR II inh: inactive; S1P4 antagonist: inactive

What do the screens show for `c1ccc(CCNc2ncnc3ccccc23)cc1`?
S1P3 antag-1: 44; Biofilm kill mix: inactive; Rad51 HR inh: inactive; S1P4 ag: inactive; HMGR II inh: inactive; S1P4 antagonist: inactive; S1P3 antag-2: 33

How did C1=C(CCNc2ncnc3c2[nH]c2ccccc23)CCCC1 do in these assays?
S1P3 antag-1: 41; Biofilm kill mix: inactive; Rad51 HR inh: inactive; S1P4 ag: inactive; HMGR II inh: inactive; S1P4 antagonist: inactive; S1P3 antag-2: inactive

How did CC(C)(C)n1nnnc1C(c1ccc(F)cc1)N(Cc1ccc(F)cc1)Cc1ccco1 (stereo not drawn) do in these assays?
Rad51 HR inh: inactive; S1P4 ag: inactive; HMGR II inh: inactive; S1P4 antagonist: inactive

How did Cc1cc(C)n(S(=O)(=O)c2ccc(C)c(C)c2C)n1 do in these assays?
S1P3 antag-1: inactive; Rad51 HR inh: inactive; S1P4 ag: inactive; HMGR II inh: inactive; S1P4 antagonist: inactive

What do the screens show for `CCCCCCCCCn1ccc(=N)cc1`?
S1P3 antag-1: 30; Biofilm kill mix: inactive; Rad51 HR inh: inactive; S1P4 ag: inactive; S1P4 antagonist: inactive; S1P3 antag-2: inactive

Results for Cc1cccc(Nc2sc(C(=O)c3cc4cc(Cl)ccc4o3)c(N)c2C#N)c1 ?
S1P3 antag-1: 28; Biofilm kill mix: inactive; Rad51 HR inh: inactive; S1P4 ag: inactive; S1P4 antagonist: inactive; S1P3 antag-2: inactive

What do the screens show for `COc1ccc(NS(=O)(=O)c2cccc(NC(=O)c3ccc(Cl)nc3)c2)cc1`?
S1P3 antag-1: 33; Biofilm kill mix: inactive; Rad51 HR inh: inactive; S1P4 ag: inactive; HMGR II inh: inactive; S1P4 antagonist: inactive; S1P3 antag-2: inactive

What do the screens show for `O=C(NC1CC1)C1=C[C@H](c2csc3ccccc23)C[C@H](OCc2ccc(CO)cc2)O1`?
Biofilm kill mix: inactive; Rad51 HR inh: inactive

Results for Nc1nc(NCc2ccccc2)nc(Nc2cccc(F)c2)c1[N+](=O)[O-] ?
Rad51 HR inh: inactive; S1P4 ag: inactive; HMGR II inh: inactive; S1P4 antagonist: inactive

What do the screens show for `Cc1cc(-n2c(C)cc(C(=O)CSc3ncnc4ccccc34)c2C)no1`?
Rad51 HR inh: inactive; S1P4 ag: inactive; HMGR II inh: inactive; S1P4 antagonist: inactive

What do the screens show for `Cc1nn(-c2ccccc2)c2c1C(c1c(C)[nH]c(C#N)c1C)C(C#N)=C(N)O2` (stereo not drawn)?
S1P3 antag-1: inactive; Rad51 HR inh: inactive; S1P4 ag: inactive; HMGR II inh: inactive; S1P4 antagonist: inactive

How did CC(C)(C)c1ccc(CNc2ccc([N+](=O)[O-])cn2)cc1 do in these assays?
S1P3 antag-1: 30; Biofilm kill mix: inactive; Rad51 HR inh: inactive; S1P4 ag: inactive; HMGR II inh: inactive; S1P4 antagonist: inactive; S1P3 antag-2: inactive
